Values joined by “and” are separate entries in the source; they are usually repeats but may differ in a detail not shown here. Equal values may be shown once.
Tested on: U2OS
Test: Multiplex assay against U2OS
Format: toxicity, cell-based
Conditions: human
Summary of the method: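 Live cells were stained at seeding with Hoechst33342, BioTracker Green Microtubule Cytoskeleton Dye, MitoTracker Red and Annexin V Alexa Fluor 680. Following compound addition, they were imaged on a CQ1 microscope at 37°C and 5% CO2 and gated by CellPathfinder machine learning into Hoechst high-intensity objects or normal cells, with normal cells split into healthy, pyknosed or fragmented nuclei and pyknosed cells into mitotic or apoptotic. Tubulin, mitochondrial-mass and membrane-permeability phenotypes are per cents of healthy-nucleus cells.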

[1] = 12 h, 1 µM, compound concentration 1 uM, replicate 1
[2] = 12 h, 1 µM, compound concentration 1 uM, replicate 2
[3] = 12 h, 10 µM, compound concentration 10 uM, replicate 1
[4] = 12 h, 10 µM, compound concentration 10 uM, replicate 2
[5] = 24 h, 1 µM, compound concentration 1 uM, replicate 1
[6] = 24 h, 1 µM, compound concentration 1 uM, replicate 2
[7] = 24 h, 10 µM, compound concentration 10 uM, replicate 1
[8] = 24 h, 10 µM, compound concentration 10 uM, replicate 2

CCOc1cc(N2CCC(O)CC2)ccc1Nc1ncc2c(n1)N(C1CCCC1)CCC(=O)N2C
Population Apoptotic (%) [1]: 46% | Population Fragmented Nuclei (%) [1]: 5% | Population Healthy Nuclei (%) [1]: 86% | Population Hoechst High Intensity Objects (%) [1]: 4% | Population Membrane Permeable-Phenotype (%) [1]: 16% | Population Mitochondria Different-Phenotype (%) [1]: 14% | Population Mitotic Cells (%) [1]: 53% | Population Normal (%) [1]: 95% | Population Pyknosed Nuclei (%) [1]: 8% | Population Tubulin-Different-Phenotype (%) [1]: 18% | Population Apoptotic (%) [2]: 50% | Population Fragmented Nuclei (%) [2]: 8% | Population Healthy Nuclei (%) [2]: 89% | Population Hoechst High Intensity Objects (%) [2]: 7% | Population Membrane Permeable-Phenotype (%) [2]: 18% | Population Mitochondria Different-Phenotype (%) [2]: 16% | Population Mitotic Cells (%) [2]: 50% | Population Normal (%) [2]: 92% | Population Pyknosed Nuclei (%) [2]: 2% | Population Tubulin-Different-Phenotype (%) [2]: 17% | Population Apoptotic (%) [3]: 27% | Population Fragmented Nuclei (%) [3]: 4% | Population Healthy Nuclei (%) [3]: 89% | Population Hoechst High Intensity Objects (%) [3]: 1% | Population Membrane Permeable-Phenotype (%) [3]: 5% | Population Mitochondria Different-Phenotype (%) [3]: 24% | Population Mitotic Cells (%) [3]: 72% | Population Normal (%) [3]: 98% | Population Pyknosed Nuclei (%) [3]: 5% | Population Tubulin-Different-Phenotype (%) [3]: 28% | Population Apoptotic (%) [4]: 33% | Population Fragmented Nuclei (%) [4]: 7% | Population Healthy Nuclei (%) [4]: 90% | Population Hoechst High Intensity Objects (%) [4]: 8% | Population Membrane Permeable-Phenotype (%) [4]: 7% | Population Mitochondria Different-Phenotype (%) [4]: 33% | Population Mitotic Cells (%) [4]: 66% | Population Normal (%) [4]: 91% | Population Pyknosed Nuclei (%) [4]: 2% | Population Tubulin-Different-Phenotype (%) [4]: 27% | Population Fragmented Nuclei (%) [5]: 7% | Population Healthy Nuclei (%) [5]: 87% | Population Hoechst High Intensity Objects (%) [5]: 2% | Population Membrane Permeable-Phenotype (%) [5]: 8% | Population Mitochondria Different-Phenotype (%) [5]: 17% | Population Normal (%) [5]: 97% | Population Tubulin-Different-Phenotype (%) [5]: 18% | Population Apoptotic (%) [6]: 60% | Population Fragmented Nuclei (%) [6]: 10% | Population Healthy Nuclei (%) [6]: 85% | Population Hoechst High Intensity Objects (%) [6]: 6% | Population Membrane Permeable-Phenotype (%) [6]: 11% | Population Mitochondria Different-Phenotype (%) [6]: 20% | Population Mitotic Cells (%) [6]: 40% | Population Normal (%) [6]: 93% | Population Pyknosed Nuclei (%) [6]: 4% | Population Tubulin-Different-Phenotype (%) [6]: 20% | Population Apoptotic (%) [7]: 44% | Population Fragmented Nuclei (%) [7]: 3% | Population Healthy Nuclei (%) [7]: 93% | Population Hoechst High Intensity Objects (%) [7]: 1% | Population Membrane Permeable-Phenotype (%) [7]: 5% | Population Mitochondria Different-Phenotype (%) [7]: 22% | Population Mitotic Cells (%) [7]: 55% | Population Normal (%) [7]: 98% | Population Pyknosed Nuclei (%) [7]: 3% | Population Tubulin-Different-Phenotype (%) [7]: 24% | Population Apoptotic (%) [8]: 20% | Population Fragmented Nuclei (%) [8]: 9% | Population Healthy Nuclei (%) [8]: 87% | Population Hoechst High Intensity Objects (%) [8]: 7% | Population Membrane Permeable-Phenotype (%) [8]: 2% | Population Mitochondria Different-Phenotype (%) [8]: 24% | Population Mitotic Cells (%) [8]: 80% | Population Normal (%) [8]: 92% | Population Pyknosed Nuclei (%) [8]: 2% | Population Tubulin-Different-Phenotype (%) [8]: 38%

CC(=O)O[C@H]1C(=O)[C@@]2(C)[C@H]([C@H](OC(=O)c3ccccc3)[C@]3(O)C[C@H](OC(=O)[C@H](O)[C@@H](NC(=O)c4ccccc4)c4ccccc4)C(C)=C1C3(C)C)[C@]1(OC(C)=O)CO[C@@H]1C[C@@H]2O [PACLITAXEL]
Population Fragmented Nuclei (%) [1]: 6% and 4% | Population Healthy Nuclei (%) [1]: 86% and 92% | Population Hoechst High Intensity Objects (%) [1]: 3% and 2% | Population Membrane Permeable-Phenotype (%) [1]: 15% and 11% | Population Mitochondria Different-Phenotype (%) [1]: 21% and 22% | Population Mitotic Cells (%) [1]: 33% and 80% | Population Normal (%) [1]: 96% and 97% | Population Pyknosed Nuclei (%) [1]: 7% and 3% | Population Tubulin-Different-Phenotype (%) [1]: 32% and 25% | Population Apoptotic (%) [2]: 6% and 8% | Population Fragmented Nuclei (%) [2]: 7% | Population Healthy Nuclei (%) [2]: 81% and 84% | Population Hoechst High Intensity Objects (%) [2]: 10% and 11% | Population Membrane Permeable-Phenotype (%) [2]: 14% and 7% | Population Mitochondria Different-Phenotype (%) [2]: 24% and 30% | Population Mitotic Cells (%) [2]: 93% and 91% | Population Normal (%) [2]: 90% and 88% | Population Pyknosed Nuclei (%) [2]: 10% and 8% | Population Tubulin-Different-Phenotype (%) [2]: 33% | Population Apoptotic (%) [3]: 30% and 77% and 26% | Population Fragmented Nuclei (%) [3]: 3% and 5% and 4% and 2% | Population Healthy Nuclei (%) [3]: 91% and 89% | Population Hoechst High Intensity Objects (%) [3]: 3% [middle of 4 runs] | Population Membrane Permeable-Phenotype (%) [3]: 11% and 7% | Population Mitochondria Different-Phenotype (%) [3]: 19% and 25% | Population Normal (%) [3]: 96% and 95% and 99% and 98% | Population Pyknosed Nuclei (%) [3]: 5% | Population Tubulin-Different-Phenotype (%) [3]: 41% and 30% and 39% | Population Fragmented Nuclei (%) [4]: 10% and 6% | Population Healthy Nuclei (%) [4]: 81% and 88% and 83% and 87% | Population Hoechst High Intensity Objects (%) [4]: 12% and 9% and 11% | Population Membrane Permeable-Phenotype (%) [4]: 12% and 9% and 8% and 6% | Population Mitochondria Different-Phenotype (%) [4]: 28% and 20% and 33% | Population Mitotic Cells (%) [4]: 77% [middle of 4 runs] | Population Normal (%) [4]: 87% and 90% and 88% | Population Pyknosed Nuclei (%) [4]: 8% and 6% and 2% | Population Tubulin-Different-Phenotype (%) [4]: 28% and 26% and 31% | Population Fragmented Nuclei (%) [5]: 4% | Population Healthy Nuclei (%) [5]: 93% and 90% | Population Hoechst High Intensity Objects (%) [5]: 1% and 3% | Population Membrane Permeable-Phenotype (%) [5]: 10% and 3% | Population Mitochondria Different-Phenotype (%) [5]: 19% and 15% | Population Mitotic Cells (%) [5]: 40% and 83% | Population Normal (%) [5]: 98% and 96% | Population Pyknosed Nuclei (%) [5]: 2% and 5% | Population Tubulin-Different-Phenotype (%) [5]: 35% | Population Apoptotic (%) [6]: 38% and 33% | Population Fragmented Nuclei (%) [6]: 5% | Population Healthy Nuclei (%) [6]: 87% and 91% | Population Hoechst High Intensity Objects (%) [6]: 6% and 7% | Population Membrane Permeable-Phenotype (%) [6]: 12% and 9% | Population Mitochondria Different-Phenotype (%) [6]: 23% and 26% | Population Mitotic Cells (%) [6]: 61% and 66% | Population Normal (%) [6]: 93% and 92% | Population Pyknosed Nuclei (%) [6]: 6% and 4% | Population Tubulin-Different-Phenotype (%) [6]: 37% and 33% | Population Apoptotic (%) [7]: 37% and 21% | Population Fragmented Nuclei (%) [7]: 3% and 2% | Population Healthy Nuclei (%) [7]: 94% and 91% and 93% | Population Hoechst High Intensity Objects (%) [7]: 2% and 1% | Population Membrane Permeable-Phenotype (%) [7]: 6% and 4% | Population Mitochondria Different-Phenotype (%) [7]: 26% and 17% and 29% | Population Mitotic Cells (%) [7]: 62% and 78% | Population Normal (%) [7]: 97% and 98% | Population Pyknosed Nuclei (%) [7]: 2% and 4% and 5% | Population Tubulin-Different-Phenotype (%) [7]: 50% and 38% and 34% and 37% | Population Apoptotic (%) [8]: 50% [middle of 4 runs] | Population Fragmented Nuclei (%) [8]: 10% and 5% and 7% | Population Healthy Nuclei (%) [8]: 81% and 86% and 85% | Population Hoechst High Intensity Objects (%) [8]: 5% and 3% and 4% and 9% | Population Mitochondria Different-Phenotype (%) [8]: 32% [middle of 4 runs] | Population Mitotic Cells (%) [8]: 45% and 66% and 50% and 64% | Population Normal (%) [8]: 94% and 96% and 95% and 90% | Population Pyknosed Nuclei (%) [8]: 8% and 3% and 6% | Population Tubulin-Different-Phenotype (%) [8]: 31% and 26% and 27%

Reference: ChEMBL document CHEMBL4689842, “EUbOPEN Chemogenomics Library wave 1” (2021)
